Converted amounts (≈) assume the structure as drawn. Each block holds one compound with its values, some of them ahead of it.
Legend:
[1] = tested on: Gram-negative bacterial strains tested; assay: Antibacterial MIC, summary over the Gram-negative panel; format: cell-based
[2] = tested on: AAC(3), AAC(2′), and AAC(6′); assay: TLC assessment of modification by AACs alone and together; format: biochemical; settings: for modification by three AACs used simultaneously (TLC): AAC(3), AAC(2′) and AAC(6′) simultaneously
[3] = tested on: murine red blood cells (mRBCs); assay: Hemolytic assay; format: cell-based, mouse; settings: for hemolysis: at higher concentrations
Outline: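 Hemolysis was measured on murine red blood cells exposed to the test compounds. Gramicidin, amphotericin B and the parent aminoglycoside were run as comparators.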

A549 cell line = assay: Mammalian cell cytotoxicity assay; format: cell-based
BEAS-2B cell line = assay: Mammalian cell cytotoxicity assay; format: cell-based
[4] = tested on: various yeast strains (C. albicans); assay: In vitro combination study with POS, summary over yeast strains; format: cell-based; settings: for lowering of the MIC value by POS: in combination with POS; for FICI values, range: with POS, all tested fungal strains (except 3d against strain A)
Outline: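 Posaconazole was tested in combination with the test compound against yeast strains, both azole-resistant and azole-susceptible. FICI = (MIC of A in combination / MIC of A alone) + (MIC of B in combination / MIC of B alone). FICI ≤ 0.5 was scored synergy, 0.5 < FICI < 4 no interaction, and FICI ≥ 4 antagonism.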

Pythium insidiosum = settings: in vitro; cited from earlier work
[5] = cited from earlier work
[6] = tested on: Aspergillus nidulans ATCC 38163 (H); assay: Antifungal MIC determination; format: cell-based; settings: Aspergillus nidulans (strain H)
[7] = tested on: various yeast strains and filamentous fungi; assay: Antifungal MIC, summary over the fungal strains tested; format: cell-based, Candida and Aspergillus species; settings: for MIC values, range: range over the fungal strains tested; for MIC of sulfone relative to MIC of corresponding thioether: collection of fungal strains, generally
[8] = tested on: C. albicans ATCC 10231 (strain A); assay: Spontaneous frequency of resistance; format: cell-based
[9] = tested on: C. albicans ATCC 64124 (strain B); assay: Time-kill assay; format: cell-based; settings: for time-kill activity at subinhibitory concentration: 1/2 MIC, 24 h period; for time to complete fungal cell death: at MIC
MRSA (III) = assay: Antibacterial MIC determination; format: cell-based; settings: Staphylococcus aureus
Outline: (§1)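 MICs in μg/mL against a panel of 11 Gram-positive strains (including MRSA strains and VRE) and six Gram-negative strains. The panel held strains both susceptible and resistant to the parent aminoglycoside, each coded by a roman numeral. Each determination was run at least in duplicate.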

[10] = tested on: S. aureus NRS383 (USA 200) (VII); assay: Antibacterial MIC determination; format: cell-based; settings: Staphylococcus aureus, NRS383|USA200
Outline: as §1

[11] = tested on: S. aureus NRS385 (USA 300) (VIII); assay: Antibacterial MIC determination; format: cell-based; settings: Staphylococcus aureus, NRS385|USA300
Outline: as §1

S. aureus ATCC 29213 (V) = assay: Antibacterial MIC determination; format: cell-based; settings: Staphylococcus aureus, ATCC29213
Outline: as §1

E. coli MC1061 (XIV) = assay: Antibacterial MIC determination; format: cell-based; settings: Escherichia coli
Outline: as §1

[12] = tested on: K. pneumoniae ATCC 27736 (XV); assay: Antibacterial MIC determination; format: cell-based; settings: Klebsiella pneumoniae, ATCC27736
Outline: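 MIC in μg/mL against a panel of Gram-positive and Gram-negative strains that includes strains susceptible and resistant to the parent aminoglycoside; each determination done at least in duplicate.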

[13] = tested on: tested Gram-positive bacteria; assay: Antibacterial MIC, summary over the Gram-positive panel; format: cell-based; settings: iv
Outline: as §1

[14] = at 50× MIC, MIC as in combination with POS

SMILES: NC[C@H]1O[C@H](O[C@H]2[C@H](O)[C@@H](O[C@H]3O[C@H](CO)[C@@H](O)[C@H](N)[C@H]3O)[C@H](N)C[C@@H]2N)[C@H](N)[C@@H](O)[C@@H]1O [KANB, kanamycin B, reference compound]
MIC [1]: ≤ 16 µg/mL | modification by three AACs used simultaneously (TLC) [2]: converted to a diacetylated adduct | modification by a single AAC (TLC) ([2]; individually subjected to AAC(3), AAC(2′), or AAC(6′) overnight): completely converted to its corresponding monoacetylated product | hemolysis [3]: little to no hemolysis | toxicity (A549 cell line): little to no toxicity | toxicity (BEAS-2B cell line): little to no toxicity

reduction of the MIC values of POS ([4]; in the presence of 3c): 16–64 fold | reduction of the MIC values of POS ([4]; in the presence of 3d): 16–32 fold
SMILES: CC[C@@H]([C@H](C)O)n1ncn(-c2ccc(N3CCN(c4ccc(OC[C@@H]5CO[C@@](Cn6cncn6)(c6ccc(F)cc6F)C5)cc4)CC3)cc2)c1=O [POS, posaconazole, reference compound]

SMILES: [H]/N=C(/N)N[C@H]1[C@H](O)[C@@H](O)[C@H](O[C@@H]2O[C@@H](C)[C@](O)(C=O)[C@H]2O[C@@H]2O[C@@H](CO)[C@H](O)[C@@H](O)[C@@H]2NC)[C@@H](N/C(N)=N\[H])[C@@H]1O [STR, streptomycin]
concentration displaying antifungal activity (antifungal MIC) (Pythium insidiosum): 64 µg/mL | safe serum concentration [5]: 30 to 40 µg/mL

SMILES: CNC(C)C1CCC(N)C(OC2C(N)CC(N)C(OC3OCC(C)(O)C(NC)C3O)C2O)O1 (stereo not shown) [GEN, gentamicin]
concentration displaying antifungal activity (antifungal MIC) (Pythium insidiosum): 64 µg/mL | safe serum concentration [5]: 30 to 40 µg/mL

SMILES: NC[C@@H]1O[C@H](O[C@H]2[C@@H](O)[C@H](O[C@@H]3[C@@H](O)[C@H](N)C[C@H](N)[C@H]3O[C@H]3O[C@H](CN)[C@@H](O)[C@H](O)[C@H]3N)O[C@@H]2CO)[C@H](N)[C@@H](O)[C@@H]1O [NEO, neomycin B]
concentration displaying antifungal activity (antifungal MIC) (Pythium insidiosum): 64 µg/mL

SMILES: CCCCCCCCCCCCSC[C@@H]1O[C@@H](O[C@@H]2[C@@H](O)[C@H](O[C@@H]3O[C@@H](CN)[C@H](O)[C@@H](O)[C@@H]3N)[C@@H](N)C[C@H]2N)[C@@H](O)[C@H](N)[C@H]1O [Compound 3c]
times better than KANB [6]: 64 times | MIC values, range [7]: ≤1.95 to 31.2 µg/mL | lowering of the MIC value by POS [4]: 4–16 fold | FICI values, range [4]: 0.07 to 0.31 | mutants ([8]; 3c (8 μg/mL) and POS (0.25 μg/mL), 96 h incubation): 24 colonies | spontaneous frequency rate of resistance ([8]; combination of 3c and POS): 2.4 × 10^−7 | time-kill activity at subinhibitory concentration [9]: fungistatic activity | time to complete fungal cell death [9]: 24 h | mRBCs lysed ([3]; 50× MIC, MIC as in combination with POS): 60% | less hemolytic than AmB [3, 14]: ~ 30% | less hemolytic than gramicidin [3, 14]: ~ 20%

SMILES: CCCCCCCCCCCCCCS(=O)(=O)C[C@@H]1O[C@@H](O[C@@H]2[C@@H](O)[C@H](O[C@@H]3O[C@@H](CN)[C@H](O)[C@@H](O)[C@@H]3N)[C@@H](N)C[C@H]2N)[C@@H](O)[C@H](N)[C@H]1O [Compound 4d]
MIC of sulfone relative to MIC of corresponding thioether [7]: ≤ 2 fold dilution

SMILES: CCCCCCCCCCCCCCSC[C@@H]1O[C@@H](O[C@@H]2[C@@H](O)[C@H](O[C@@H]3O[C@@H](CN)[C@H](O)[C@@H](O)[C@@H]3N)[C@@H](N)C[C@H]2N)[C@@H](O)[C@H](N)[C@H]1O [Compound 3d]
MIC (MRSA (III)): 32 to 64 µg/mL (≈ 46 to 92 µM) | MIC [10]: 8 to 16 µg/mL (≈ 11.5 to 23 µM) | MIC [11]: 16 to 32 µg/mL (≈ 23 to 46 µM) | modification by three AACs used simultaneously (TLC) [2]: only the 3-monoacetylated product was obtained | MIC values, range [7]: ≤1.95 to 15.6 µg/mL | lowering of the MIC value by POS [4]: 2–8 fold | FICI values, range [4]: 0.07 to 0.31 | time-kill activity at subinhibitory concentration [9]: fungistatic activity | time to complete fungal cell death [9]: 12 h

MIC (S. aureus ATCC 29213 (V)): 16 to 32 µg/mL (≈ 25 to 50 µM) | MIC [11]: 32 to 64 µg/mL (≈ 50 to 100 µM)
SMILES: CCCCCCCCCCSC[C@@H]1O[C@@H](O[C@@H]2[C@@H](O)[C@H](O[C@@H]3O[C@@H](CN)[C@H](O)[C@@H](O)[C@@H]3N)[C@@H](N)C[C@H]2N)[C@@H](O)[C@H](N)[C@H]1O [Compound 3b]
hemolysis [3]: little to no hemolysis | toxicity (A549 cell line): little to no toxicity | toxicity (BEAS-2B cell line): little to no toxicity

SMILES: CCCCCCCCCCCCS(=O)(=O)C[C@@H]1O[C@@H](O[C@@H]2[C@@H](O)[C@H](O[C@@H]3O[C@@H](CN)[C@H](O)[C@@H](O)[C@@H]3N)[C@@H](N)C[C@H]2N)[C@@H](O)[C@H](N)[C@H]1O [Compound 4c]
MIC of sulfone relative to MIC of corresponding thioether [7]: ≤ 2 fold dilution

SMILES: CCCCCCCCSC[C@@H]1O[C@@H](O[C@@H]2[C@@H](O)[C@H](O[C@@H]3O[C@@H](CN)[C@H](O)[C@@H](O)[C@@H]3N)[C@@H](N)C[C@H]2N)[C@@H](O)[C@H](N)[C@H]1O [Compound 3a]
hemolysis [3]: little to no hemolysis | toxicity (A549 cell line): little to no toxicity | toxicity (BEAS-2B cell line): little to no toxicity

SMILES: NC[C@H]1O[C@H](O[C@H]2[C@H](O)[C@@H](O[C@H]3O[C@H](CO)[C@@H](O)[C@H](N)[C@H]3O)[C@H](N)C[C@@H]2N)[C@H](O)[C@@H](O)[C@@H]1O [KANA, kanamycin A]
MIC (E. coli MC1061 (XIV)): 8 to 16 µg/mL (≈ 16.5 to 33 µM) | MIC [12]: 16 to 32 µg/mL (≈ 33 to 66 µM) | MIC [13]: > 128 µg/mL

SMILES: NC[C@@H]1O[C@H](O[C@H]2[C@@H](O)[C@H](O[C@@H]3[C@@H](O)[C@H](N)C[C@H](N)[C@H]3O[C@H]3O[C@H](CO)[C@@H](O)[C@H](O)[C@H]3N)O[C@@H]2CO)[C@H](N)[C@@H](O)[C@@H]1O [PAR, paromomycin]
concentration displaying antifungal activity (antifungal MIC) (Pythium insidiosum): 64 µg/mL | safe serum concentration [5]: 30 to 40 µg/mL

SMILES: CCCCCCCCCCCCCCCCSC[C@@H]1O[C@@H](O[C@@H]2[C@@H](O)[C@H](O[C@@H]3O[C@@H](CN)[C@H](O)[C@@H](O)[C@@H]3N)[C@@H](N)C[C@H]2N)[C@@H](O)[C@H](N)[C@H]1O [Compound 3e]
times better than FLC [6]: 32 times | times better than KANB [6]: 64 times | MIC values, range [7]: 1.95 to 3.9 µg/mL | times more effective than KANB ([7]; several of the tested yeast strains): 32 times
